# From ChEMBL document CHEMBL2380289, “Ligand based approach to L-type calcium channel by imidazo[2,1-b]thiazole-1,4-dihydropyridines: from heart activity to brain affinity” (J Med Chem, 2013)
# System: Ileum
# Test: Relaxant activity in potassium depolarized guinea pig ileum longitudinal smooth muscle assessed as inhibition of calcium-induced contraction
# Type: functional, tissue-based
# Conditions: Cavia porcellus
# Method in brief: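 K⁺-depolarized (80 mM) guinea pig ileum longitudinal smooth muscle is used. Calcium-induced contraction is measured with cumulative compound addition.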
row,Compound,IC50 [µM]
1,COC(=O)C1=C(C)NC(C)=C(C(=O)OC)C1c1c(-c2cccs2)nc2sc(C)cn12,1.37

# Target: not listed separately
# Test: Displacement of [3H]-PN200-110 from L-type calcium channel in Hartley guinea pig ventricular membrane […] after 90 mins
# Set-up: species or system Cavia porcellus
# Conditions: not given
Compound,IC50 [µM],Ki [µM]
COC(=O)C1=C(C)NC(C)=C(C(=O)OC)C1c1c(-c2ccc(OC)c(OC)c2)nc2sccn12,0.046,0.016
COC(=O)C1=C(C)NC(C)=C(C(=O)OC)C1c1c(-c2cccc(OC)c2)nc2sccn12,0.45,0.16
COC(=O)C1=C(C)NC(C)=C(C(=O)OC)C1c1c(-c2cc(OC)cc(OC)c2)nc2sccn12,0.84,0.31
CCCc1cn2c(C3C(C(=O)OC)=C(C)NC(C)=C3C(=O)OC)c(-c3c(OC)ccc(OC)c3[N+](=O)[O-])nc2s1,3.32,1.16

# System: not listed separately
# Test: Negative chronotropic activity in guinea pig right atrium assessed as decrease in atrial rate at 10^-4 M relative to control
# Type: functional, Cavia porcellus, Cardiac atrium
# Set-up: scale not given: the % may be the effect or the level left
# Conditions: not given
# Method in brief: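 The read-out is decrease in rate of spontaneously beating isolated guinea pig right atrium at 10⁻⁴ M. It is expressed as percent change from control, n = 7−8.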
row,Compound,Activity [%]
1,COC(=O)C1=C(C)NC(C)=C(C(=O)OC)C1c1c(-c2cccs2)nc2sc(C)cn12,70

# Species: Cavia porcellus
# Test: Displacement of [3H]-PN200-110 from L-type calcium channel in Hartley guinea pig atrial membrane at 100 uM after 90 mins relative to control
# Type: cell membranes
# Conditions: Cardiac atrium
row,Compound,%max [%]
1,COC(=O)C1=C(C)NC(C)=C(C(=O)OC)C1c1c(Cl)nc2sc(C)cn12,95
2,COC(=O)C1=C(C)NC(C)=C(C(=O)OC)C1c1c(-c2ccc(OC)c(OC)c2)nc2sccn12,50
3,COC(=O)C1=C(C)NC(C)=C(C(=O)OC)C1c1c(-c2ccccc2C(F)(F)F)nc2sccn12,91
4,COC(=O)C1=C(C)NC(C)=C(C(=O)OC)C1c1c(-c2cccc(OC)c2)nc2sccn12,92
5,COC(=O)C1=C(C)NC(C)=C(C(=O)OC)C1c1c(-c2cc(OC)ccc2OC)nc2sccn12,65
6,COC(=O)C1=C(C)NC(C)=C(C(=O)OC)C1c1c(-c2cc(OC)cc(OC)c2)nc2sccn12,54
7,CCCc1cn2c(C3C(C(=O)OC)=C(C)NC(C)=C3C(=O)OC)c(-c3c(OC)ccc(OC)c3[N+](=O)[O-])nc2s1,53

# Target: not listed separately
# Test: Displacement of [3H]-PN200-110 from L-type calcium channel in Hartley guinea pig atrial membrane after 90 mins
# Type: cell membranes, Cavia porcellus, Cardiac atrium
# Conditions: not given
# Method in brief: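 Guinea pig atrial membranes are labelled at the 1,4-DHP site with (+)-[5-methyl-3H]PN200-110 at 0.5 nM. Competitor is added over 0.001−100 μM from 10⁻² M DMSO stocks diluted in buffer. Results are given as IC50 and Ki, mean ± SEM. Student's t-test is applied with P<0.001.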
Compound,IC50 [µM],Ki [µM]
COC(=O)C1=C(C)NC(C)=C(C(=O)OC)C1c1c(Cl)nc2sc(C)cn12,0.12,0.042
COC(=O)C1=C(C)NC(C)=C(C(=O)OC)C1c1c(-c2ccc(OC)c(OC)c2)nc2sccn12,0.39,0.14
COC(=O)C1=C(C)NC(C)=C(C(=O)OC)C1c1c(-c2ccccc2C(F)(F)F)nc2sccn12,0.14,0.049
COC(=O)C1=C(C)NC(C)=C(C(=O)OC)C1c1c(-c2cccc(OC)c2)nc2sccn12,0.29,0.09
COC(=O)C1=C(C)NC(C)=C(C(=O)OC)C1c1c(-c2cc(OC)ccc2OC)nc2sccn12,0.12,0.044
COC(=O)C1=C(C)NC(C)=C(C(=O)OC)C1c1c(-c2cc(OC)cc(OC)c2)nc2sccn12,0.25,0.09
CCCc1cn2c(C3C(C(=O)OC)=C(C)NC(C)=C3C(=O)OC)c(-c3c(OC)ccc(OC)c3[N+](=O)[O-])nc2s1,0.065,0.023

# System: Ileum
# Test: Relaxant activity in potassium depolarized guinea pig ileum longitudinal smooth muscle assessed as inhibition of calcium-induced contraction at 5x10'-6 M relative to control
# Type: functional, Cavia porcellus
# Set-up: scale not given: the % may be the effect or the level left
# Conditions: not given
row,Compound,Activity [%]
1,COC(=O)C1=C(C)NC(C)=C(C(=O)OC)C1c1c(-c2cccs2)nc2sc(C)cn12,81

# System: HEK293
# Test: Displacement of [3H]-PN200-110 from voltage-gated calcium channel subunit alpha Cav1.2a (unknown origin) expressed in HEK293 cells at 100 uM after 90 mins by liquid scintillation counting analysis relative to control
# Type: cell-based
# Conditions: Homo sapiens
row,Compound,%max [%]
1,COC(=O)C1=C(C)NC(C)=C(C(=O)OC)C1c1c(Cl)nc2sc(C)cn12,< 50
2,COC(=O)C1=C(C)NC(C)=C(C(=O)OC)C1c1c(-c2ccc(OC)c(OC)c2)nc2sccn12,55
3,COC(=O)C1=C(C)NC(C)=C(C(=O)OC)C1c1c(-c2ccccc2C(F)(F)F)nc2sccn12,< 50
4,COC(=O)C1=C(C)NC(C)=C(C(=O)OC)C1c1c(-c2cccc(OC)c2)nc2sccn12,< 50
5,COC(=O)C1=C(C)NC(C)=C(C(=O)OC)C1c1c(-c2cc(OC)ccc2OC)nc2sccn12,< 50
6,COC(=O)C1=C(C)NC(C)=C(C(=O)OC)C1c1c(-c2cc(OC)cc(OC)c2)nc2sccn12,50
7,CCCc1cn2c(C3C(C(=O)OC)=C(C)NC(C)=C3C(=O)OC)c(-c3c(OC)ccc(OC)c3[N+](=O)[O-])nc2s1,55

# Species: Cavia porcellus
# Test: Displacement of [3H]-PN200-110 from L-type calcium channel in Hartley guinea pig ventricular membrane […] after 90 mins relative to control
# Conditions: not given
row,Compound,%max [%]
1,COC(=O)C1=C(C)NC(C)=C(C(=O)OC)C1c1c(Cl)nc2sc(C)cn12,< 50
2,COC(=O)C1=C(C)NC(C)=C(C(=O)OC)C1c1c(-c2ccc(OC)c(OC)c2)nc2sccn12,93
3,COC(=O)C1=C(C)NC(C)=C(C(=O)OC)C1c1c(-c2ccccc2C(F)(F)F)nc2sccn12,< 50
4,COC(=O)C1=C(C)NC(C)=C(C(=O)OC)C1c1c(-c2cccc(OC)c2)nc2sccn12,96
5,COC(=O)C1=C(C)NC(C)=C(C(=O)OC)C1c1c(-c2cc(OC)ccc2OC)nc2sccn12,< 50
6,COC(=O)C1=C(C)NC(C)=C(C(=O)OC)C1c1c(-c2cc(OC)cc(OC)c2)nc2sccn12,60
7,CCCc1cn2c(C3C(C(=O)OC)=C(C)NC(C)=C3C(=O)OC)c(-c3c(OC)ccc(OC)c3[N+](=O)[O-])nc2s1,50

# System: Aorta
# Test: Relaxant activity in potassium depolarized guinea pig aortic strips assessed as inhibition of calcium-induced contraction at 10^-4 M relative to control
# Type: functional, Cavia porcellus
# Set-up: scale not given: the % may be the effect or the level left
# Conditions: not given
# Method in brief: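 Guinea pig aortic strips and ileum longitudinal smooth muscle are depolarized with 80 mM K⁺. The read-out is percent inhibition of calcium-induced contraction. Aorta is tested at 10⁻⁴ M and ileum at 10⁻⁵ M.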
row,Compound,Activity [%]
1,COC(=O)C1=C(C)NC(C)=C(C(=O)OC)C1c1c(-c2cccs2)nc2sc(C)cn12,9

# System: not listed separately
# Test: Displacement of [3H]-PN200-110 from voltage-gated calcium channel subunit alpha Cav1.2a (unknown origin) expressed in HEK293 cells after 90 mins by liquid scintillation counting analysis
# Type: cell-based, Homo sapiens
# Conditions: not given
# Method in brief: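 Intact HEK-293 cells stably transfected with a rabbit Cav1.2a (α1c-a) plasmid are used. They are incubated with 0.5 nM (+)-[5-methyl-3H]PN200-110 plus competitor at 0.001−100 μM, from 10⁻² M DMSO stocks diluted in buffer. IC50 values are given as mean ± SEM.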
Compound,IC50 [µM],Ki [µM]
COC(=O)C1=C(C)NC(C)=C(C(=O)OC)C1c1c(-c2ccc(OC)c(OC)c2)nc2sccn12,0.062,0.023
COC(=O)C1=C(C)NC(C)=C(C(=O)OC)C1c1c(-c2cc(OC)cc(OC)c2)nc2sccn12,0.61,0.19
CCCc1cn2c(C3C(C(=O)OC)=C(C)NC(C)=C3C(=O)OC)c(-c3c(OC)ccc(OC)c3[N+](=O)[O-])nc2s1,0.0044,0.0016

# System: not listed separately
# Test: Negative chronotropic activity in guinea pig right atrium assessed as decrease in atrial rate
# Type: functional, tissue-based
# Conditions: Cavia porcellus, Cardiac atrium
# Method in brief: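 Isolated guinea pig atria are used, with left atria driven at 1 Hz. Compounds are added cumulatively. EC50 is derived from log concentration−response curves by Litchfield–Wilcoxon probit analysis, n = 6−7. EC50 is not calculated when the maximal effect is below 50%.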
row,Compound,EC50 [µM]
1,COC(=O)C1=C(C)NC(C)=C(C(=O)OC)C1c1c(-c2cccs2)nc2sc(C)cn12,40.5

# Target: not listed separately
# Test: Displacement of [3H]-PN200-110 from L-type calcium channel dihydropyridine binding site in Wistar rat cortex homogenate after 60 mins by liquid scintillation spectometric analysis
# Type: tissue-based
# Conditions: not given
# Method in brief: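 Competition binding on rat cortex homogenate with (+)-[5-methyl-3H]PN200-110. Compounds are dissolved in DMSO as 10⁻² M stocks and diluted in buffer. Six displacer concentrations are tested, each in triplicate. IC50 is obtained by −log probit analysis and Ki by the Prusoff method. Values are mean ± SEM of 3−5 separate experiments done in triplicate.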
Compound,IC50 [µM],Ki [µM]
COC(=O)C1=C(C)NC(C)=C(C(=O)OC)C1c1c(Cl)nc2scc(C)n12,106,34.7
COC(=O)C1=C(C)NC(C)=C(C(=O)OC)C1c1c(Cl)nc2sc(C)cn12,1020,340
COC(=O)C1=C(C)NC(C)=C(C(=O)OC)C1c1c(C(F)(F)F)nc2sccn12,1.65,0.52
COC(=O)C1=C(C)NC(C)=C(C(=O)OC)C1c1c(-c2ccc(OC)c(OC)c2)nc2sccn12,0.35,0.11
COC(=O)C1=C(C)NC(C)=C(C(=O)OC)C1c1c(-c2ccccc2C(F)(F)F)nc2sccn12,38.6,13.9
COC(=O)C1=C(C)NC(C)=C(C(=O)OC)C1c1c(-c2cccc(OC)c2)nc2sccn12,0.99,0.33
COC(=O)C1=C(C)NC(C)=C(C(=O)OC)C1c1c(-c2cc(OC)ccc2OC)nc2sccn12,0.21,0.16
COC(=O)C1=C(C)NC(C)=C(C(=O)OC)C1c1c(-c2cc(OC)cc(OC)c2)nc2sccn12,1.21,0.41

# System: not listed separately
# Test: Negative inotropic activity in guinea pig left atrium assessed as decrease in developed tension at 10^-6 M relative to control
# Type: functional, Cavia porcellus, Cardiac atrium
# Set-up: scale not given: the % may be the effect or the level left
# Conditions: not given
row,Compound,Activity [%]
1,COC(=O)C1=C(C)NC(C)=C(C(=O)OC)C1c1c(-c2cccs2)nc2sc(C)cn12,40

# Species: Rattus norvegicus
# Test: Displacement of [3H]-PN200-110 from L-type calcium channel dihydropyridine binding site in Wistar rat cortex homogenate at 100 uM after 60 mins by liquid scintillation spectometric analysis relative to control
# Type: tissue-based
# Conditions: not given
# Method in brief: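 Binding on rat cortex homogenate using (+)-[5-methyl-3H]PN200-110. The read-out is percent of maximal radioligand displacement at 100 μM test compound. Compounds are made up as 10⁻² M DMSO stocks and diluted in buffer. Values are from 3−5 separate experiments done in triplicate.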
row,Compound,%max [%]
1,COC(=O)C1=C(C)NC(C)=C(C(=O)OC)C1c1c(Cl)nc2scc(C)n12,52
2,COC(=O)C1=C(C)NC(C)=C(C(=O)OC)C1c1c(Cl)nc2sc(C)cn12,60
3,COC(=O)C1=C(C)NC(C)=C(C(=O)OC)C1c1c(C(F)(F)F)nc2sccn12,75
4,COC(=O)C1=C(C)NC(C)=C(C(=O)OC)C1c1c(-c2ccc(OC)c(OC)c2)nc2sccn12,77
5,COC(=O)C1=C(C)NC(C)=C(C(=O)OC)C1c1c(-c2ccccc2C(F)(F)F)nc2sccn12,52
6,COC(=O)C1=C(C)NC(C)=C(C(=O)OC)C1c1c(-c2cccc(OC)c2)nc2sccn12,90
7,COC(=O)C1=C(C)NC(C)=C(C(=O)OC)C1c1c(-c2cc(OC)ccc2OC)nc2sccn12,56
8,COC(=O)C1=C(C)NC(C)=C(C(=O)OC)C1c1c(-c2cc(OC)cc(OC)c2)nc2sccn12,79
